This passage reports IC50 results from ChEMBL document CHEMBL3779798, “Novel seleno- and thio-urea derivatives with potent in vitro activities against several cancer cell lines” (Eur J Med Chem, 2016).

Where only a bound is given, the exact number is not on record here.

Holding throughout (format): functional, cell-based
Assay [1] in a line: Anticancer activity against human BxPC3 cells assessed as inhibition of cell growth after 48 hrs by MTT assay. To be noted: BXPC-3, 48 h. In short, it runs like this:
(§1)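 MTT assay at 3,000 cells/well. Cells treated with DMSO or seven concentrations from 0.5 to 50 µM for 24, 48 or 72 h. MTT added 3 h before the end point; formazan dissolved in DMSO and read at 570 and 630 nm. IC50 is the concentration giving 50% growth inhibition. Media: PANC-1, BxPC3 and 1205Lu in DMEM; DU145 and A549 in RPMI 1640; HT29, HCT116 and RKO in McCoy's 5A, all with 10% FBS and pen/strep, at 37 °C and 5% CO2.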
On the technique in general: Tetrazolium dyes change colour on reduction, which living cells bring about.

Assay [2] is described as follows: Anticancer activity against human DU145 cells assessed as inhibition of cell growth after 48 hrs by MTT assay. To be noted: DU-145, 48 h. In short, it runs like this:
as §1

Assay [3] is described as follows: Anticancer activity against human HCT116 cells assessed as inhibition of cell growth after 24 hrs by MTT assay. To be noted: HCT-116, 24 h. In short, it runs like this:
as §1

A short description of assay [4]: Anticancer activity against human BxPC3 cells assessed as inhibition of cell growth after 24 hrs by MTT assay. To be noted: BXPC-3, 24 h. In a few lines:
as §1

Assay [5] in a line: Anticancer activity against human BxPC3 cells assessed as inhibition of cell growth after 72 hrs by MTT assay. To be noted: BXPC-3, 72 h. In a few lines: as §1
Assay [6] deals with A549. Nature of the assay: Anticancer activity against human A549 cells assessed as inhibition of cell growth after 72 hrs by MTT assay. To be noted: A549, 72 h. In short, it runs like this: as §1
The nature of assay [7]: Anticancer activity against human HCT116 cells assessed as inhibition of cell growth after 48 hrs by MTT assay. To be noted: HCT-116, 48 h. In short, it runs like this: as §1
Assay [8] in a line: Anticancer activity against human 1205 Lu cells assessed as inhibition of cell growth after 72 hrs by MTT assay. In a few lines:
as §1

A short description of assay [9]: Anticancer activity against human DU145 cells assessed as inhibition of cell growth after 24 hrs by MTT assay. To be noted: DU-145, 24 h. In short, it runs like this: as §1
Assay [10] can be described thus: Anticancer activity against human DU145 cells assessed as inhibition of cell growth after 72 hrs by MTT assay. To be noted: DU-145, 72 h. In a few lines: as §1
Assay [11] is described as follows: Anticancer activity against human 1205 Lu cells assessed as inhibition of cell growth after 48 hrs by MTT assay. In a few lines:
as §1

Assay [12] in a line: Anticancer activity against human PANC1 cells assessed as inhibition of cell growth after 72 hrs by MTT assay. To be noted: PANC-1, 72 h. In short, it runs like this:
as §1

The nature of assay [13]: Anticancer activity against human PANC1 cells assessed as inhibition of cell growth after 24 hrs by MTT assay. To be noted: PANC-1, 24 h. In a few lines:
as §1

A short description of assay [14]: Anticancer activity against human HCT116 cells assessed as inhibition of cell growth after 72 hrs by MTT assay. To be noted: HCT-116, 72 h. In a few lines:
as §1

The test system of assay [15] is A549. Nature of the assay: Anticancer activity against human A549 cells assessed as inhibition of cell growth after 24 hrs by MTT assay. To be noted: A549, 24 h. In short, it runs like this:
as §1

For assay [16], the system named is A549. Nature of the assay: Anticancer activity against human A549 cells assessed as inhibition of cell growth after 48 hrs by MTT assay. To be noted: A549, 48 h. In a few lines:
as §1

The nature of assay [17]: Anticancer activity against human 1205 Lu cells assessed as inhibition of cell growth after 24 hrs by MTT assay. In a few lines:
as §1

Assay [18] can be described thus: Anticancer activity against human PANC1 cells assessed as inhibition of cell growth after 48 hrs by MTT assay. To be noted: PANC-1, 48 h. In short, it runs like this:
as §1

By IC50 is commonly meant the concentration at which inhibition is half-maximal. As to `N=C(N)[Se]Cc1c2ccccc2nc2ccccc12`, the 50% inhibitory concentration (IC50) was found to be 10.5 µM in assay [1]; 14.9 µM in [2]; 31.8 µM in assay [3]; 20.4 µM in assay [4]; 8.2 µM in assay [5]; 6.2 µM in [6]. Further, the 50% inhibitory concentration (IC50) in [7] is 16.7 µM; in assay [8], 11.6 µM; in [9] it was 31.8 µM; in [10] it was 12.9 µM; in [11], 16.7 µM; in [12], 9.8 µM. Also, the concentration for half-maximal inhibition (IC50) was 12.1 µM in assay [13]; 14.4 µM in assay [14]; 34.4 µM in assay [15]; 14.9 µM in [16]; 13 µM in assay [17]; 11.6 µM in assay [18].
Consider `N=C(N)[Se]CN1C(=O)c2ccccc2C1=O`, for which the half-inhibitory concentration (IC50) was 19.1 µM in assay [1]; 14 µM in [2]; 29.2 µM in [3]; 19.8 µM in assay [4]; 18.8 µM in assay [5]; 5.5 µM in assay [6]. Moreover, the IC50 in assay [7] was 17.9 µM; in assay [8], 9.3 µM; in assay [9], 18.8 µM; in assay [10], 6.9 µM; in assay [11] it was 13.2 µM; in [12], 12.6 µM. For the same compound, the 50% inhibitory concentration (IC50) in assay [13] is 23.5 µM; in assay [14], 15.6 µM; in assay [15], 11.2 µM; in assay [16] it was 7.8 µM; in [17] it was 19 µM; in assay [18], 15.3 µM.
In the case of `COc1cc2oc(=O)cc(CSC(=N)N)c2cc1OC`, the IC50 in [1], in [2], in assay [3], in [4], in assay [5] and in assay [6] was above 50 µM throughout. The IC50 in assay [7] was above 50 µM; in assay [8], 37.4 µM; in assay [9] it was above 50 µM; in assay [10], above 50 µM; in [11], above 50 µM; in [12] it was above 50 µM. In addition, the IC50 in assay [13], in assay [14], in [15], in [16], in [17] and in [18] was above 50 µM throughout.
For `N=C(N)[Se]Cc1ccc(-n2cccc2)cc1`, the IC50 was 14.7 µM in [1]; above 50 µM in assay [2]; above 50 µM in [3]; above 50 µM in [4]; 8.3 µM in [5]; 12.8 µM in assay [6]. Moreover, the half-maximal inhibitory concentration (IC50) in [7], in assay [8], in assay [9], in assay [10], in [11] and in [12] was above 50 µM each time. Moreover, the IC50 in [13] is above 50 µM; in assay [14], above 50 µM; in assay [15], 25.3 µM; in assay [16] it was 16.3 µM; in [17] it was above 50 µM; in [18], above 50 µM.
For the compound `COc1cc2oc(=O)cc(C[Se]C(=N)N)c2cc1OC`, the IC50 is above 50 µM in assay [1]; 8.4 µM in assay [2]; 26.7 µM in assay [3]; above 50 µM in assay [4]; 6.6 µM in [5]; 4.5 µM in assay [6]. Besides, the half-inhibitory concentration (IC50) in assay [7] was 8.9 µM; in assay [8], 1.9 µM; in [9], 11.4 µM; in [10], 6.8 µM; in assay [11], 4.4 µM; in assay [12], 10 µM. The half-maximal inhibitory concentration (IC50) in assay [13] is 20.6 µM; in assay [14] it was 6.6 µM; in [15] it was 15.7 µM; in [16] it was 5.2 µM; in [17], 21 µM; in assay [18] it was 19.4 µM.
As for `N=C(N)[Se]Cc1cc2c(cc1Br)OCO2`, the half-maximal inhibitory concentration (IC50) in assay [1] was above 50 µM; in assay [2], above 50 µM; in assay [3], above 50 µM; in assay [4], above 50 µM; in assay [5], 36.9 µM; in assay [6], 36.3 µM. For the same compound, the half-inhibitory concentration (IC50) is 31.8 µM in assay [7]; 21.8 µM in assay [8]; above 50 µM in [9]; above 50 µM in assay [10]; above 50 µM in [11]; 16.5 µM in assay [12]. Moreover, the IC50 in [13] is above 50 µM; in assay [14] it was 23.9 µM; in [15], above 50 µM; in [16] it was above 50 µM; in assay [17], above 50 µM; in [18] it was 24.7 µM.
`N=C(N)SCc1cc2c(cc1Br)OCO2`: the IC50 in assay [1] was above 50 µM; in [2], above 50 µM; in assay [3] it was above 50 µM; in assay [4], above 50 µM; in assay [5] it was 44.3 µM; in assay [6], above 50 µM. The half-inhibitory concentration (IC50) was 34.8 µM in assay [7]; above 50 µM in assay [8]; above 50 µM in [9]; above 50 µM in assay [10]; above 50 µM in assay [11]; 34.3 µM in assay [12]. Further, the IC50 is above 50 µM in assay [13]; 22.1 µM in assay [14]; above 50 µM in assay [15]; above 50 µM in [16]; above 50 µM in assay [17]; 40.5 µM in [18].
In the case of `Cc1noc(C)c1CSC(=N)N`, the IC50 in assay [1] was above 50 µM; in [2], above 50 µM; in assay [3], above 50 µM; in assay [4], above 50 µM; in [5], 47.2 µM; in assay [6], above 50 µM. In addition, the IC50 in assay [7], in assay [8], in [9], in assay [10], in assay [11] and in assay [12] was above 50 µM in each case. Besides, the IC50 in assay [13], in assay [14], in assay [15], in [16], in assay [17] and in assay [18] was above 50 µM each time.
As for `N=C(N)SCc1nc2ccccc2nc1CSC(=N)N`, the 50% inhibitory concentration (IC50) in assay [1], in [2], in assay [3], in [4], in assay [5] and in assay [6] was above 50 µM in each case. Moreover, the IC50 in assay [7], in assay [8], in assay [9], in [10], in assay [11] and in assay [12] was above 50 µM each time. Further, the 50% inhibitory concentration (IC50) in assay [13], in [14], in assay [15], in [16], in assay [17] and in [18] was above 50 µM in each case.
With `N=C(N)SCc1ccc2ccccc2n1`, the IC50 was 37.3 µM in assay [1]; above 50 µM in assay [2]; above 50 µM in assay [3]; above 50 µM in assay [4]; 25.7 µM in assay [5]; above 50 µM in assay [6]. Also, the IC50 in assay [7] is 28.5 µM; in [8], 39.2 µM; in [9], above 50 µM; in [10], 31.6 µM; in [11], above 50 µM; in assay [12], above 50 µM. In addition, the 50% inhibitory concentration (IC50) in assay [13] was above 50 µM; in assay [14], 22.9 µM; in assay [15] it was above 50 µM; in assay [16], above 50 µM; in assay [17], above 50 µM; in assay [18], above 50 µM.
As for `N=C(N)SCc1ccc(-n2cccc2)cc1`, the half-inhibitory concentration (IC50) in assay [1] was above 50 µM; in assay [2] it was above 50 µM; in assay [3], above 50 µM; in assay [4], above 50 µM; in assay [5], 24.6 µM; in assay [6], above 50 µM. The IC50 in assay [7] was above 50 µM; in assay [8], above 50 µM; in [9] it was above 50 µM; in assay [10], 31.7 µM; in [11], above 50 µM; in assay [12], 40.6 µM. The half-inhibitory concentration (IC50) was above 50 µM in assay [13]; 31.5 µM in assay [14]; above 50 µM in [15]; above 50 µM in assay [16]; above 50 µM in assay [17]; above 50 µM in [18].
